Assay results taken from paper PMC11249109 (Drug Design, Development and Therapy, 2024).
Where “and” joins values, the source holds several entries; their conditions need not be identical. Equal entries are not always repeated. Where two headings read alike, the source gives them in different places.

Columns and labels:
[1] = Percentage recovery of unchanged panduratin A in urine and feces; format: in vivo, Male Wistar rats; conditions: rats
In short: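 Male Wistar rats (n=5/group, fasted 12 h) were dosed with 4.5 mg/kg i.v. (tail vein) or 45 mg/kg oral pure compound, both in 50% DMSO. Urine and feces were collected in metabolic cages at 0–24 and 24–72 h. Feces were bead-homogenised in methanol. Samples were precipitated with methanol containing glycyrrhizin as internal standard and quantified by negative-ESI triple-quadrupole LC-MS (calibration 0.98–1000 μg/L). Recovery is the amount excreted divided by the dose.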

[2] = Detection of panduratin A metabolites by QTOF LCMS in plasma, urine and feces; format: in vivo, Male Wistar rats; conditions: rats
In short: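 Male Wistar rats (fasted 12 h) received 4.5 mg/kg test compound i.v. via the lateral tail vein in 50% DMSO. Plasma came from tail-vein blood spun at 5000 g, 10 min, 4°C. Urine and feces were collected in metabolic cages at 0–24 and 24–72 h. Samples were methanol-precipitated and run on QTOF LC-MS with a C18 column at 35 °C and a 0.1% formic acid water/acetonitrile gradient.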

[3] = rats
SARS-CoV-2 = conditions: read-out: IC50, anti-SARS-CoV-2 activity; Vero E6 cells; cited from earlier work
HIV-1 protease = conditions: read-out: IC50, HIV-1 protease activity; cited from earlier work
Nitric oxide = conditions: read-out: IC50, nitric oxide inhibition; cited from earlier work
prostaglandin E2 = conditions: read-out: IC50, prostaglandin E2 inhibition; cited from earlier work
[4] = low solubility but high permeability; cited from earlier work
[5] = intravenous administration, 0–72 h
[6] = 45 mg/kg as panduratin A p.o., IC50 from ref 7

## COc1cc(O)c(C(=O)[C@@H]2[C@H](CC=C(C)C)C(C)=CC[C@H]2c2ccccc2)c(O)c1 [Panduratin A]
[1]; [5]
  unchanged panduratin A excreted in urine: 2 % of the administered dose
  unchanged panduratin A excreted via feces: 25 % of the administered dose
[1]; single oral administration, 0–72 h
  unchanged panduratin A excreted in urine: ~1 % of the administered dose
[1]; summary over i.v. and oral groups
  unchanged panduratin A excreted in feces, over the experimental groups: 20–30 % of the administered dose and 22–60 % of the administered dose
[2]
  glucuronidation form of panduratin A: not detected
[2]; after i.v. 4.5 mg/kg
  metabolites in plasma or urine (QTOF LCMS): none of the metabolites of panduratin A were detected in plasma or urine
[3]; 4.5 mg/kg i.v.
  plasma concentration after 72 h: 500 µg/L
[3]; [6]
  Cmax of panduratin A relative to in vitro anti-SARS-CoV-2 IC50: approximately 15 fold
  minimum plasma concentration at 24 h relative to in vitro anti-SARS-CoV-2 IC50: approximately 10 fold
[3]; 45 mg/kg as panduratin A single p.o.
  plasma concentration after 72 h: 500 µg/L
SARS-CoV-2
  IC50: 810 nM
HIV-1 protease
  IC50: 18.7 µM
Nitric oxide
  IC50: 175 nM
Prostaglandin E2
  IC50: 19.5 nM
[4]
  BCS class: BCS class II
